Assay results as given in ChEMBL document CHEMBL2346582, “Guanidino anthrathiophenediones as G-quadruplex binders: uptake, intracellular localization, and anti-Harvey-Ras gene activity in bladder cancer cells” (J Med Chem, 2013).
Active and inactive are the calls of the source. The rule behind the calls is not given here.

Columns and labels:
T-24 [1] = assay: Cellular uptake in human T24 cells assessed as accumulation in nucleoplasm at 2.5 uM after 2 hrs by propidium iodide staining-based confocal microscopic analysis; assay type: ADME, cell-based; settings: t-24, 2 h
In short: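 T24 cells plated (3 × 10^5) on coverslips and treated after 24 h with 2.5 μM ligand for 2 h. Fixed in 3% paraformaldehyde and permeabilized with Triton X-100. Cytoplasm immunostained for DRP1 with FITC secondary; nuclei stained with propidium iodide plus RNase A. Ligand red fluorescence excited at 543 nm; confocal Z-sections at 2 μm intervals.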

Homo sapiens [2] = species on record: Homo sapiens; assay: Thermal stabilization of human telomeric G-quadruplex FAM-TTAGGGTTAGGGTTAGGGTTAGGG-TAMRA DNA assessed as melting temperature at 1:5 DNA:ligand ratio by FRET assay
In short: (§1)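 Telomeric quadruplex (TTAGGG)4, 200 nM, dual-labelled, in 100 mM KCl, Tris-HCl buffer. Melted with ligand at r = 1, 2, 3, 4 or 5 ([ligand]/[quadruplex]). Samples equilibrated 5 min at 20 °C, then heated in 1 °C/min steps to 95 °C; TM read from the donor/acceptor emission.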

Homo sapiens [3] = species on record: Homo sapiens; assay: Thermal stabilization of human telomeric G-quadruplex FAM-TTAGGGTTAGGGTTAGGGTTAGGG-TAMRA DNA assessed as melting temperature at 1:1 DNA:ligand ratio by FRET assay; in short: as §1
Homo sapiens [4] = species on record: Homo sapiens; assay: Thermal stabilization of human telomeric G-quadruplex FAM-TTAGGGTTAGGGTTAGGGTTAGGG-TAMRA DNA assessed as melting temperature at 1:2 DNA:ligand ratio by FRET assay; in short: as §1
Homo sapiens [5] = species on record: Homo sapiens; assay: Thermal stabilization of human telomeric G-quadruplex FAM-TTAGGGTTAGGGTTAGGGTTAGGG-TAMRA DNA assessed as melting temperature at 1:4 DNA:ligand ratio by FRET assay; in short: as §1
Homo sapiens [6] = species on record: Homo sapiens; assay: Thermal stabilization of human telomeric G-quadruplex FAM-TTAGGGTTAGGGTTAGGGTTAGGG-TAMRA DNA assessed as melting temperature at 1:3 DNA:ligand ratio by FRET assay; in short: as §1
HEK293 [7] = assay: Cellular uptake in human HEK293 cells at 0.5 to 10 uM after 8 hrs by flow cytometric analysis; assay type: ADME, cell-based; settings: hek293, 8 h
In short: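 Cells plated at 5 × 10^4 per well and treated next day with ligand at […] for 8 h. Then trypsinized, resuspended in PBS and analysed by flow cytometry (488 nm excitation, FL3 680 nm, log scale), at least 10,000 cells per sample. Uptake read from intrinsic ligand red fluorescence.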

T-24 [8] = assay: Cellular uptake in human T24 cells at 0.5 to 10 uM after 10 mins to 8 hrs by flow cytometric analysis; assay type: ADME, cell-based; settings: t-24, 10 µM
In short: (§2)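 Flow cytometric uptake of 10 μM ligand over time (15 min, 1, 2, 6, 8 h; T24, and up to 8 h in NIH 3T3 and 293). Cells plated at 5 × 10^4 per well the day before. Ligand fluorescence detected in FL3 (680 nm), at least 10,000 cells acquired.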

HEK293 [9] = assay: Cellular uptake in human HEK293 cells at 0.5 to 10 uM after 10 mins to 8 hrs by flow cytometric analysis; assay type: ADME, cell-based; settings: hek293, 10 µM; in short: as §2
Homo sapiens [10] = species on record: Homo sapiens; assay: Binding affinity to 32mer duplex DNA (unknown origin) at 5 uM by UV-vis titration

With `N=C(N)NCCCCNc1c2c(c(NCCCCNC(=N)N)c3sccc13)C(=O)c1ccccc1C2=O` the Drug uptake (T-24 [1]) was “Active”, the Tm (Homo sapiens [2]) was 83.7 °C and the Tm (Homo sapiens [3]) was 58.5 °C. The Tm (Homo sapiens [4]) was 76.3 °C, the Tm (Homo sapiens [5]) was 81.1 °C and the Tm (Homo sapiens [6]) was 79.1 °C.
In the case of `N=C(N)NCCNc1c2c(c(NCCNC(=N)N)c3sccc13)C(=O)c1ccccc1C2=O`, the Drug uptake (HEK293 [7]) was “Active”, the Drug uptake (T-24 [8]) was “Active” and the Drug uptake (HEK293 [9]) was “Active”. The Activity (Homo sapiens [10]) was “Active”.
